From ChEMBL document CHEMBL2157949 (J Med Chem, 2012)
pIC50, pKi: −log10 of the molar value. Each block holds one compound with its values, some of them ahead of it. Active and inactive are the calls of the source. The calls are words filed in the database; no cut-off is given here.

Legend:
R2 [1] = experiment: Growth inhibition of Chinese hamster R2 cells deficient in reduced folate carrier and human folate receptor alpha incubated for 96 hrs by CellTiter-blue cell viability assay; assay type: cell-based, Cricetulus griseus; settings: R2, 96 h
R2 [2] = experiment: Growth inhibition of Chinese hamster R2 cells expressing human PCFT incubated for 96 hrs by CellTiter-blue cell viability assay; assay type: functional, cell-based, Cricetulus griseus; settings: R2, 96 h
Method in brief: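 R2/hPCFT4 CHO cells maintained beforehand in folate-free RPMI 1640 with dialyzed FBS, 25 nM LCV and G418. Assay: ~2500–5000 cells/well in folate-free RPMI 1640 (pH 7.2) with 25 nM LCV, 10% dialyzed FBS, antibiotics and L-glutamine, over a range of drug concentrations.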

[3] = Growth inhibition of Chinese hamster PC43-10 cells expressing reduced folate carrier incubated for 96 hrs by CellTiter-blue cell viability assay; assay type: functional, cell-based; settings: Cricetulus griseus, PC43-10, 96 h
KB [4] = experiment: Growth inhibition of human KB cells endogenously expressing RFC/FRalpha/PCFT in presence of folic acid incubated for 96 hrs by CellTiter-blue cell viability assay; assay type: functional, cell-based
KB [5] = experiment: Growth inhibition of human KB cells endogenously expressing RFC/FRalpha/PCFT incubated for 96 hrs by CellTiter-blue cell viability assay; assay type: functional, cell-based
[6] = Growth inhibition of Chinese hamster RT16 cells expressing human folate receptor alpha incubated for 96 hrs in presence of folic acid by CellTiter-blue cell viability assay; assay type: functional, cell-based; settings: Cricetulus griseus, RT16, 96 h
[7] = Growth inhibition of Chinese hamster RT16 cells expressing human folate receptor alpha incubated for 96 hrs by CellTiter-blue cell viability assay; assay type: functional, cell-based; settings: Cricetulus griseus, RT16, 96 h
R2 [8] = experiment: Growth inhibition of Chinese hamster R2 cells expressing empty vector control incubated for 96 hrs by CellTiter-blue cell viability assay; settings: Cricetulus griseus, R2, 96 h
[9] = target: Folate receptor alpha (Homo sapiens) (UniProt P15328); assay type: cell-based; settings: CHO
Sequence of Folate receptor alpha (Homo sapiens) (P15328 25-234 limits assumed): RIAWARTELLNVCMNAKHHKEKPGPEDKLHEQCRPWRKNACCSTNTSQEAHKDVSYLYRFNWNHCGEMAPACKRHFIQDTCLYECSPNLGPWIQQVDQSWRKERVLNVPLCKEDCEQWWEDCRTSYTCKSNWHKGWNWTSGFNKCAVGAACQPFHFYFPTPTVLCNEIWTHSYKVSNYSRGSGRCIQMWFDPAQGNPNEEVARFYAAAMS

KB [10] = experiment: Growth inhibition of human KB cells endogenously expressing RFC/FRalpha/PCFT in presence of 320 uM 5-amino-4-imidazolecarboxamide incubated for 96 hrs by CellTiter-blue cell viability assay; assay type: functional, cell-based
KB [11] = experiment: Growth inhibition of human KB cells endogenously expressing RFC/FRalpha/PCFT in presence of 60 uM adenosine incubated for 96 hrs by CellTiter-blue cell viability assay; assay type: functional, cell-based
IGROV-1 [12] = experiment: Growth inhibition of human IGROV1 cells endogenously expressing RFC/FRalpha/PCFT incubated for 96 hrs by CellTiter-blue cell viability assay; assay type: functional, cell-based; settings: IGROV-1, 96 h
[13] = target: T1, Proton-coupled folate transporter (Homo sapiens, UniProt Q96NT5); experiment: Inhibition of [3H]MTX transport at human PCFT expressed in Chinese hamster R2 cells at pH 6.8 by Dixon plot; assay type: cell-based
T1 sequence (Q96NT5 whole entry): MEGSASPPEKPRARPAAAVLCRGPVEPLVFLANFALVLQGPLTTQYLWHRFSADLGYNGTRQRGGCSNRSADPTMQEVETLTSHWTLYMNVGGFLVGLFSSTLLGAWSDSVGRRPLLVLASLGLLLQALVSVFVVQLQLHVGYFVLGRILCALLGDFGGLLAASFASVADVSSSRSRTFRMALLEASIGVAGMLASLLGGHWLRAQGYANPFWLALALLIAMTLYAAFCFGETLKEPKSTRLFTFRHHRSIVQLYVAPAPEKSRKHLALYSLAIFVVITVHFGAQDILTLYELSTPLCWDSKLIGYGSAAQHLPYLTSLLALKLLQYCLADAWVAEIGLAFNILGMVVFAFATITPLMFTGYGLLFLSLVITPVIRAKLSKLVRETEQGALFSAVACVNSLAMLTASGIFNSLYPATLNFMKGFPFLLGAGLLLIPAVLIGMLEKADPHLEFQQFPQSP
Method in brief: (§1)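 R2/hPCFT4 CHO cells grown in spinner flasks, resuspended in HBS at pH 6.8 or MES-buffered saline at pH 5.5. Uptake quenched with ice-cold DPBS and normalized to protein. Mean ± SE, n=4–8.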

KB [14] = experiment: Growth inhibition of human KB cells endogenously expressing RFC/FRalpha/PCFT in presence of 50 nM leucovorin incubated for 96 hrs by CellTiter-blue cell viability assay; assay type: functional, cell-based
Method in brief: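 KB cells in complete folate-free RPMI 1640 with 10% dialyzed FBS and LCV at 50 nM (versus the standard 2 nM), exposed to a range of antifolate concentrations for up to 96 h. Cell density read by CellTiter-blue fluorescence and normalized to drug-free cells. Representative data from experiments run in duplicate.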

IGROV-1 [15] = experiment: Growth inhibition of human IGROV1 cells endogenously expressing RFC/FRalpha/PCFT in presence of 10 uM thymidine incubated for 96 hrs by CellTiter-blue cell viability assay; assay type: functional, cell-based
IGROV-1 [16] = experiment: Growth inhibition of human IGROV1 cells endogenously expressing RFC/FRalpha/PCFT in presence of 320 uM 5-amino-4-imidazolecarboxamide incubated for 96 hrs by CellTiter-blue cell viability assay; assay type: functional, cell-based
IGROV-1 [17] = experiment: Growth inhibition of human IGROV1 cells endogenously expressing RFC/FRalpha/PCFT in presence of 60 uM adenosine incubated for 96 hrs by CellTiter-blue cell viability assay; assay type: functional, cell-based
KB [18] = experiment: Growth inhibition of human KB cells endogenously expressing RFC/FRalpha/PCFT in presence of 10 uM thymidine incubated for 96 hrs by CellTiter-blue cell viability assay; assay type: functional, cell-based
[19] = target: T1, Proton-coupled folate transporter; experiment: Inhibition of [3H]MTX transport at human PCFT expressed in Chinese hamster R2 cells at pH 5.5 by Dixon plot; assay type: cell-based; method in brief: as §1
IGROV-1 [20] = experiment: Growth inhibition of human IGROV1 cells endogenously expressing RFC/FRalpha/PCFT in presence of folic acid incubated for 96 hrs by CellTiter-blue cell viability assay; assay type: functional, cell-based; settings: IGROV-1, 96 h
KB [21] = experiment: Inhibition of colony formation of human KB cells endogenously expressing RFC/FRalpha/PCFT incubated for 14 days by methylene blue staining based clonogenicty assay; assay type: functional, cell-based; settings: 336 h
[22] = target: T2, Trifunctional purine biosynthetic protein adenosine-3 (Homo sapiens, UniProt P22102); experiment: Inhibition of GARFTase in human IGROV1 cells assessed as reduction in [14C]glycine incorporation into [14C]formyl GAR incubated for 15 hrs in complete folate free RPMI medium in presence of 2 nM leucovorin; assay type: cell-based, IGROV-1
T2 sequence (P22102 whole entry): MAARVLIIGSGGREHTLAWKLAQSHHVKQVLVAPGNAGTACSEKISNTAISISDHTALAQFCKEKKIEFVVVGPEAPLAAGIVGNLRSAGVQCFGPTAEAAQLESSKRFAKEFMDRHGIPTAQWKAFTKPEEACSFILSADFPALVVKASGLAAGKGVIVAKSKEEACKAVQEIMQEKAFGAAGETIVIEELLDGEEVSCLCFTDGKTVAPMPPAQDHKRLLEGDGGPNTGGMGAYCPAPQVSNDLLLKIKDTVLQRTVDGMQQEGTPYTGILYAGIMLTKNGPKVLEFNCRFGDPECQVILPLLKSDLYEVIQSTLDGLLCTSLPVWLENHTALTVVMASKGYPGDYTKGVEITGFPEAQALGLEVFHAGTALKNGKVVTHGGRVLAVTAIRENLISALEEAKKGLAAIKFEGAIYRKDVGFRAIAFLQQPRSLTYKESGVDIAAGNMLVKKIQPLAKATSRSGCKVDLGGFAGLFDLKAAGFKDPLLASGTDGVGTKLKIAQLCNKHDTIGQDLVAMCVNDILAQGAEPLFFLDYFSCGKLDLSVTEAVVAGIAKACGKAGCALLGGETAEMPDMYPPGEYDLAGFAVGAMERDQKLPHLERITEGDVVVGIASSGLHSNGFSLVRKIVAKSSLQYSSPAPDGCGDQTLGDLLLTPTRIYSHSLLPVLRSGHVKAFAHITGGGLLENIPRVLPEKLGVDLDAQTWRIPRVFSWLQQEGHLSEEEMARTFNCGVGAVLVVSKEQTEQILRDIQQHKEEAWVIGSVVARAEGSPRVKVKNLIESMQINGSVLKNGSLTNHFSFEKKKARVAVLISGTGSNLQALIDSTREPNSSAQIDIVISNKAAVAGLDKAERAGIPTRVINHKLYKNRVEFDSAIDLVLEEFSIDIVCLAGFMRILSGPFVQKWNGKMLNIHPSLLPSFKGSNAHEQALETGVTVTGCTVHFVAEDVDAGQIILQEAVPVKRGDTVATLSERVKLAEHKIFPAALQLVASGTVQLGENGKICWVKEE

[23] = target: T3, Proton-coupled folate transporter (Homo sapiens) (UniProt Q96NT5); experiment: Ratio of Ki for human PCFT at pH 6.8 to Ki for human PCFT at pH 5.5 by [3H]MTX transport assay
T3 sequence (whole entry): T1 sequence (Q96NT5 whole entry)

Structure (SMILES): Nc1nc2[nH]c(CCCCc3csc(C(=O)N[C@@H](CCC(=O)O)C(=O)O)c3)cc2c(=O)[nH]1
pIC50 (R2 [1]): < 6.00
relative binding affinity (RBA) [9]: > 1
pIC50 (R2 [2]): 7.38
pIC50 [3]: < 6.00
growth inhibition (GI) (KB [10]): inactive
growth inhibition (GI) (KB [11]): inactive
pIC50 (IGROV-1 [12]): 9.32
pKi [13]: 4.55
pIC50 (KB [4]): < 6.00
pIC50 (KB [14]): 8.47
growth inhibition (GI) (IGROV-1 [15]): Active
pIC50 (KB [5]): 9.77
growth inhibition (GI) (IGROV-1 [16]): inactive
growth inhibition (GI) (IGROV-1 [17]): inactive
pIC50 [6]: < 6.00
growth inhibition (GI) (KB [18]): Active
pKi [19]: 6.41
pIC50 (IGROV-1 [20]): < 6.00
pIC50 [7]: 8.60
pIC50 (KB [21]): 9.41
pIC50 (R2 [8]): < 6.00

Structure (SMILES): Nc1nc2[nH]c(CCCCc3cscc3C(=O)N[C@@H](CCC(=O)O)C(=O)O)cc2c(=O)[nH]1
pIC50 (R2 [1]): < 6.00
pIC50 (R2 [2]): < 6.00
pIC50 [3]: < 6.00
pIC50 (IGROV-1 [12]): 6.99
pIC50 (KB [4]): < 6.00
pIC50 (KB [5]): 7.45
pIC50 [6]: < 6.00
pIC50 (IGROV-1 [20]): < 6.00
pIC50 [7]: 6.83
pIC50 (R2 [8]): < 6.00

Structure (SMILES): Nc1nc2[nH]c(CCCCc3cc(C(=O)N[C@@H](CCC(=O)O)C(=O)O)cs3)cc2c(=O)[nH]1
pIC50 (R2 [1]): < 6.00
pIC50 [22]: 8.69
relative binding affinity (RBA) [9]: > 1
pIC50 (R2 [2]): 7.20
pIC50 [3]: < 6.00
growth inhibition (GI) (KB [10]): inactive
growth inhibition (GI) (KB [11]): inactive
pIC50 (IGROV-1 [12]): 8.85
pKi [13]: 4.51
pIC50 (KB [4]): < 6.00
pIC50 (KB [14]): < 7.70
growth inhibition (GI) (IGROV-1 [15]): Active
pIC50 (KB [5]): 9.57
growth inhibition (GI) (IGROV-1 [16]): inactive
growth inhibition (GI) (IGROV-1 [17]): inactive
pIC50 [6]: < 6.00
growth inhibition (GI) (KB [18]): Active
Ratio Ki [23]: 70
pKi [19]: 6.38
pIC50 (IGROV-1 [20]): < 6.00
pIC50 [7]: 8.59
pIC50 (KB [21]): 9.80
pIC50 (R2 [8]): < 6.00

Structure (SMILES): Nc1nc2[nH]c(CCCCc3ccc(C(=O)N[C@@H](CCC(=O)O)C(=O)O)s3)cc2c(=O)[nH]1
pIC50 (R2 [1]): < 6.00
pIC50 [22]: 8.46
relative binding affinity (RBA) [9]: > 1
pIC50 [3]: < 6.00
pIC50 (KB [4]): < 6.00
pIC50 (KB [14]): 8.66
pIC50 [6]: < 6.00
pIC50 (IGROV-1 [20]): < 6.00
pIC50 (KB [21]): 9.70
pIC50 (R2 [8]): < 6.00

Further lines, with some results ahead:

pIC50 (KB [4]): < 6.00
pIC50 (KB [5]): < 6.00
Structure (SMILES): Nc1nc2[nH]c(CCC#Cc3cscc3C(=O)N[C@@H](CCC(=O)O)C(=O)O)cc2c(=O)[nH]1
pIC50 (R2 [1]): < 6.00
pIC50 (R2 [2]): < 6.00
pIC50 [3]: < 6.00
pIC50 [6]: < 6.00
pIC50 [7]: < 6.00
pIC50 (R2 [8]): < 6.00

pIC50 (KB [4]): < 6.00
pIC50 (KB [5]): < 6.00
Structure (SMILES): Nc1nc2[nH]c(CCC#Cc3cc(C(=O)N[C@@H](CCC(=O)O)C(=O)O)cs3)cc2c(=O)[nH]1
pIC50 (R2 [1]): < 6.00
pIC50 (R2 [2]): < 6.00
pIC50 [3]: < 6.00
pIC50 (IGROV-1 [12]): < 6.00
pIC50 [6]: < 6.00
pIC50 (IGROV-1 [20]): < 6.00
pIC50 [7]: 8.08
pIC50 (R2 [8]): < 6.00

pIC50 (KB [4]): < 6.00
pIC50 (KB [5]): < 6.00
Structure (SMILES): Nc1nc2[nH]c(CCC#Cc3ccc(C(=O)N[C@@H](CCC(=O)O)C(=O)O)s3)cc2c(=O)[nH]1
pIC50 (R2 [1]): < 6.00
pIC50 (R2 [2]): < 6.00
pIC50 [3]: < 6.00
pIC50 (IGROV-1 [12]): < 6.00
pIC50 [6]: < 6.00
pIC50 (IGROV-1 [20]): < 6.00
pIC50 [7]: 7.92
pIC50 (R2 [8]): < 6.00
